From ChEMBL document CHEMBL4014276, “Diphenylurea derivatives for combating methicillin- and vancomycin-resistant Staphylococcus aureus” (Eur J Med Chem, 2017)
Values after ≈ are worked out from the molar mass of the structure shown. Active and inactive are the calls of the source. No cut-off for these calls is given here.

Columns and labels:
[1] = Apparent permeability across basolateral to apical side in human Caco2 cells at 10 uM after 2 hrs by LC-MS/MS method; assay type: ADME, cell-based; settings: Caco-2
[2] = test system: Staphylococcus aureus; experiment: Antibacterial activity against methicillin-resistant Staphylococcus aureus USA200 NRS383 clinical isolate preincubated followed by bacterial subculturing for 2 weeks; assay type: functional
[3] = test system: Staphylococcus aureus; experiment: Bactericidal activity against methicillin-resistant Staphylococcus aureus USA100 NRS382 clinical isolate after 18 hrs by broth microdilution method; assay type: functional; settings: USA100 NRS382, 18 h
In short: (§1)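 From MIC wells without visible growth, 5 uL spotted onto Tryptic soy agar, incubated 37 °C for at least 18 h; MBC taken as lowest concentration giving 99.9% growth inhibition.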

[4] = test system: Staphylococcus aureus; experiment: Antibacterial activity against methicillin-resistant Staphylococcus aureus USA100 NRS382 clinical isolate after 20 hrs by broth microdilution method; assay type: functional; settings: USA100 NRS382, 20 h
In short: (§2)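 CLSI broth microdilution in cation-adjusted Mueller Hinton broth; compounds serially diluted, triplicate samples; 37 °C, 20 h. MIC read visually as lowest concentration with no visible growth; mean of triplicate determinations reported.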

[5] = test system: Staphylococcus aureus; experiment: Antibacterial activity against methicillin-resistant Staphylococcus aureus USA400 NRS123 clinical isolate preincubated followed by bacterial subculturing for 2 weeks; assay type: functional
[6] = test system: Staphylococcus aureus; experiment: Antibacterial activity against methicillin-resistant Staphylococcus aureus USA300 NRS384 clinical isolate preincubated followed by bacterial subculturing for 2 weeks; assay type: functional
[7] = test system: Staphylococcus aureus; experiment: Antibacterial activity against methicillin-resistant Staphylococcus aureus USA100 NRS382 clinical isolate preincubated followed by bacterial subculturing for 2 weeks; assay type: functional
[8] = Intrinsic clearance in human liver microsomes in presence of NADPH by LC-MS/MS method; assay type: ADME, microsome; settings: read-out: CLH
[9] = Half life in human liver microsomes in presence of NADPH by LC-MS/MS method; assay type: ADME, microsome
[10] = Half life in human liver microsomes in absence of NADPH by LC-MS/MS method; assay type: ADME, microsome
[11] = Intrinsic clearance in human liver microsomes in absence of NADPH by LC-MS/MS method; assay type: ADME, microsome; settings: read-out: CLH
[12] = test system: Staphylococcus aureus; experiment: Antibacterial activity against methicillin-resistant Staphylococcus aureus USA400 NRS123 clinical isolate after 20 hrs by broth microdilution method; assay type: functional; settings: USA400 NRS123, 20 h; in short: as §2
[13] = Apparent permeability across apical to basolateral side in human Caco2 cells at 10 uM after 2 hrs by LC-MS/MS method; assay type: ADME, cell-based; settings: Caco-2
[14] = test system: Staphylococcus aureus; experiment: Bactericidal activity against methicillin-resistant Staphylococcus aureus USA200 NRS383 clinical isolate after 18 hrs by broth microdilution method; assay type: functional; settings: USA200 NRS383, 18 h; in short: as §1
[15] = test system: Staphylococcus aureus; experiment: Antibacterial activity against methicillin-resistant Staphylococcus aureus USA300 NRS384 clinical isolate after 20 hrs by broth microdilution method; assay type: functional; settings: USA300 NRS384, 20 h; in short: as §2
[16] = test system: Staphylococcus aureus; experiment: Bactericidal activity against vancomycin-resistant Staphylococcus aureus VRSA4 after 18 hrs by broth microdilution method; assay type: functional; settings: VRSA4, 18 h; in short: as §1
[17] = test system: Staphylococcus aureus; experiment: Antibacterial activity against Staphylococcus aureus RN4220 NRS107 clinical isolate after 20 hrs by broth microdilution method; assay type: functional; settings: RN4220 NRS107, 20 h; in short: as §2
[18] = test system: Staphylococcus aureus; experiment: Bactericidal activity against vancomycin-resistant Staphylococcus aureus VRSA10 after 18 hrs by broth microdilution method; assay type: functional; settings: VRSA10, 18 h; in short: as §1
[19] = test system: Staphylococcus aureus; experiment: Bactericidal activity against methicillin-resistant Staphylococcus aureus USA400 NRS123 clinical isolate after 18 hrs by broth microdilution method; assay type: functional; settings: USA400 NRS123, 18 h; in short: as §1
[20] = test system: Staphylococcus aureus; experiment: Antibacterial activity against vancomycin-resistant Staphylococcus aureus VRSA10 after 20 hrs by broth microdilution method; assay type: functional; settings: VRSA10, 20 h; in short: as §2
[21] = test system: Staphylococcus aureus; experiment: Bactericidal activity against Staphylococcus aureus RN4220 NRS107 clinical isolate after 18 hrs by broth microdilution method; assay type: functional; settings: RN4220 NRS107, 18 h; in short: as §1
[22] = test system: Staphylococcus aureus; experiment: Antibacterial activity against methicillin-resistant Staphylococcus aureus USA200 NRS383 clinical isolate after 20 hrs by broth microdilution method; assay type: functional; settings: USA200 NRS383, 20 h; in short: as §2
[23] = test system: Staphylococcus aureus; experiment: Bactericidal activity against methicillin-resistant Staphylococcus aureus USA300 NRS384 clinical isolate after 18 hrs by broth microdilution method; assay type: functional; settings: USA300 NRS384, 18 h; in short: as §1
[24] = test system: Staphylococcus aureus; experiment: Antibacterial activity against vancomycin-resistant Staphylococcus aureus VRSA4 after 20 hrs by broth microdilution method; assay type: functional; settings: VRSA4, 20 h; in short: as §2
[25] = test system: HaCaT; experiment: Cytotoxicity against human HaCaT cells up to 64 ug/ml after 2 hrs by MTS assay; assay type: cell-based
In short: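 Keratinocytes grown in DMEM with 10% FBS at 37 °C, 5% CO2; exposed in triplicate to 8, 16, 32 and 64 µg/mL for 2 h. DMSO-matched controls. MTS added for 4 h, absorbance at 490 nm. Viability expressed as % of DMSO-treated cells (mean of triplicate ± SD); one-way ANOVA with Dunnett's test, P < 0.05.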

[26] = test system: Staphylococcus aureus; experiment: Bactericidal activity against methicillin-resistant Staphylococcus aureus USA400 NRS123 clinical isolate assessed as disruption of bacterial membrane by measuring leakage of 260 nM absorbing material at 5 times MIC after 30 mins by spectrophotometric method; assay type: functional
[27] = test system: Staphylococcus aureus; experiment: Bactericidal activity against methicillin-resistant Staphylococcus aureus USA400 infected in mouse J774 cells assessed as reduction in colony forming units at 16 ug/ml after 24 hrs by time kill assay relative to control; assay type: functional
In short: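 J774 murine macrophages in DMEM/10% FBS infected with MRSA USA400 at MOI ~100:1 for 1 h, extracellular bacteria killed with gentamicin 50 µg/mL; treated at 16 µg/mL in triplicate; after 4, 8 or 24 h cells washed, lysed with 0.1% Triton X-100, plated for CFU; percent reduction versus untreated, t-test.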

[28] = test system: Staphylococcus aureus; experiment: Bactericidal activity against methicillin-resistant Staphylococcus aureus USA400 assessed as time required to reduce log10CFU of bacterial load at 4 times MIC by time kill assay; assay type: functional
[29] = test system: Staphylococcus aureus; experiment: Antibacterial activity against methicillin-resistant Staphylococcus aureus USA400 infected in Caenorhabditis elegans AU37 harboring (sek-1(km4);glp-4(bn2)I) mutant assessed as reduction in colony forming units at 10 ug/ml after 20 hrs by microscopic method relative to control; assay type: functional; set-up: scale not given: the % may be the effect or the level left
In short: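 C. elegans AU37 L4/adult worms infected on MRSA USA400 lawn 6 h, washed in M9; 15-25 worms per well treated with 10 µg/mL in triplicate for 20 h, PBS negative control; worms lysed with silicon carbide, plated on TSA with 5 µg/mL nalidixic acid, 37 °C 18 h; CFU per worm, Student's t-test with Holm-Sidak correction.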

[30] = test system: Staphylococcus aureus; experiment: Bactericidal activity against methicillin-resistant Staphylococcus aureus USA400 NRS123 clinical isolate assessed as disruption of bacterial membrane by measuring leakage of 280 nM absorbing material at 5 times MIC after 30 mins by spectrophotometric method; assay type: functional

| SMILES | Activity [2] | MBC [3] [µg/mL] | MIC [4] [µg/mL] | Activity [5] | Activity [6] | Activity [7] | microsomal CLint [8] [µL/min/mg] | half-life [9] [h] | MIC [12] [µg/mL] | MBC [14] [µg/mL] | MIC [15] [µg/mL] | MBC [16] [µg/mL] | MIC [17] [µg/mL] | MBC [18] [µg/mL] | MBC [19] [µg/mL] | MIC [20] [µg/mL] | MBC [21] [µg/mL] | MIC [22] [µg/mL] | MBC [23] [µg/mL] | MIC [24] [µg/mL] | also measured |
| --- | --- | --- | --- | --- | --- | --- | --- | --- | --- | --- | --- | --- | --- | --- | --- | --- | --- | --- | --- | --- | --- |
| CNC(=C[N+](=O)[O-])NCCSCc1ccc(CN(C)C)o1 [RANITIDINE] | – | – | – | – | – | – | – | – | – | – | – | – | – | – | – | – | – | – | – | – | Papp B→A at 2 h, 10 µM [1]: 2.31 ×10⁻⁶ cm/s |
| C/C(=N\NC(=N)N)c1ccc(NC(=O)Nc2ccc(C(C)(C)C)cc2)cc1 | Active | 128 (≈ 349 µM) | 64 (≈ 175 µM) | Active | Active | Active | 20 | 2.9 | – | – | – | – | – | – | – | – | – | – | – | – | – |
| Cc1ncc2n1-c1ccc(Cl)cc1C(c1ccccc1F)=NC2 [MIDAZOLAM] | – | – | – | – | – | – | 402 | 0.095 | – | – | – | – | – | – | – | – | – | – | – | – | half-life [10]: > 4 h; microsomal CLint [11]: < 9.6 µL/min/mg |
| CCCCc1ccc(NC(=O)Nc2ccc(/C(C)=N/NC(=N)N)cc2)cc1 | – | – | – | – | – | – | 190 | 0.217 | 8 (≈ 21.8 µM) | – | – | – | – | – | – | – | – | – | – | – | – |
| CC(=O)CC(c1ccccc1)c1c(O)c2ccccc2oc1=O (stereo unspecified) [WARFARIN] | – | – | – | – | – | – | < 9.6 | – | – | – | – | – | – | – | – | – | – | – | – | – | Papp B→A at 2 h, 10 µM [1]: 20.3 ×10⁻⁶ cm/s; Papp A→B at 2 h, 10 µM [13]: 27.7 ×10⁻⁶ cm/s; microsomal CLint [11]: < 9.6 µL/min/mg |
| CCCCOc1ccc(NC(=O)Nc2ccc(/C(C)=N/NC(=N)N)cc2)cc1 | Active | 16 (≈ 41.8 µM) | 16 (≈ 41.8 µM) | Active | Active | Active | 51 | 1.09 | 8 (≈ 20.9 µM) | 32 (≈ 83.7 µM) | 16 (≈ 41.8 µM) | 16 (≈ 41.8 µM) | 16 (≈ 41.8 µM) | 32 (≈ 83.7 µM) | 32 (≈ 83.7 µM) | 16 (≈ 41.8 µM) | > 64 | 16 (≈ 41.8 µM) | 16 (≈ 41.8 µM) | 16 (≈ 41.8 µM) | – |
| CCCCCOc1ccc(NC(=O)Nc2ccc(/C(C)=N/NC(=N)N)cc2)cc1 | Active | 4 (≈ 10.1 µM) | 4 (≈ 10.1 µM) | Active | Active | Active | – | – | 4 (≈ 10.1 µM) | 4 (≈ 10.1 µM) | 4 (≈ 10.1 µM) | 4 (≈ 10.1 µM) | 4 (≈ 10.1 µM) | 8 (≈ 20.2 µM) | 16 (≈ 40.4 µM) | 4 (≈ 10.1 µM) | 8 (≈ 20.2 µM) | 4 (≈ 10.1 µM) | 4 (≈ 10.1 µM) | 4 (≈ 10.1 µM) | Activity [25]: Non-Toxic |
| CN[C@H](CC(C)C)C(=O)N[C@H]1C(=O)N[C@@H](CC(N)=O)C(=O)N[C@H]2C(=O)N[C@H]3C(=O)N[C@H](C(=O)N[C@H](C(=O)O)c4cc(O)cc(O)c4-c4cc3ccc4O)[C@H](O)c3ccc(c(Cl)c3)Oc3cc2cc(c3O[C@@H]2O[C@H](CO)[C@@H](O)[C@H](O)[C@H]2O[C@H]2C[C@](C)(N)[C@H](O)[C@H](C)O2)Oc2ccc(cc2Cl)[C@H]1O [VANCOMYCIN] | – | < 1 | < 1 | – | – | – | – | – | – | 0.5 (≈ 0.345 µM) | – | > 128 | – | > 128 | 0.5 (≈ 0.345 µM) | > 128 | 1 (≈ 0.69 µM) | – | 1 (≈ 0.69 µM) | > 128 | Activity [26]: inactive; Activity [27]: inactive; Time [28]: 24 h; Activity [29]: 25%; Activity [30]: inactive |
| C/C(=N\NC(=N)N)c1ccc(NC(=O)Nc2ccc(OCc3ccccc3)cc2)cc1 | Active | > 128 | 4 (≈ 9.6 µM) | Active | Active | Active | – | – | 8 (≈ 19.2 µM) | 16 (≈ 38.4 µM) | 8 (≈ 19.2 µM) | 8 (≈ 19.2 µM) | 8 (≈ 19.2 µM) | > 64 | > 64 | 8 (≈ 19.2 µM) | 8 (≈ 19.2 µM) | 8 (≈ 19.2 µM) | 8 (≈ 19.2 µM) | 8 (≈ 19.2 µM) | – |
| C/C(=N\NC(=N)N)c1ccc(NC(=O)Nc2ccc(OCCCC(C)C)cc2)cc1 | Active | 8 (≈ 19.5 µM) | 4 (≈ 9.74 µM) | Active | Active | Active | – | – | 4 (≈ 9.74 µM) | 8 (≈ 19.5 µM) | 8 (≈ 19.5 µM) | 4 (≈ 9.74 µM) | 4 (≈ 9.74 µM) | 4 (≈ 9.74 µM) | 8 (≈ 19.5 µM) | 4 (≈ 9.74 µM) | 4 (≈ 9.74 µM) | 4 (≈ 9.74 µM) | 8 (≈ 19.5 µM) | 4 (≈ 9.74 µM) | Time [28]: <=4 hr |
